Experimental data reported in ChEMBL document CHEMBL1154962, “Novel 6-N-arylcarboxamidopyrazolo[4,3-d]pyrimidin-7-one derivatives as potential anti-cancer agents” (2010).

Tests used:
HT-29 [1] = assay: Cytotoxicity against human HT-29 cells at 100 uM after 2 days by sulforhodamine B assay; type: functional; conditions: HT-29, 48 h
Outline: (§1)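 Five human cancer lines (HT-29, DU-145, A-549, SK-MEL-2, SK-OV-3) seeded at 3–7 × 10³ cells/well; compounds at 100 µM added in duplicate; 37 °C, 5% CO₂, two days. Fixed with formalin, SRB stained, washed with 1% acetic acid, dye solubilized in 10 mM unbuffered Tris base; OD at 520 nm. Read-out is % inhibition.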

DU-145 [2] = assay: Cytotoxicity against human DU145 cells at 100 uM after 2 days by sulforhodamine B assay; type: functional; conditions: DU-145, 48 h; outline: as §1
HT-29 [3] = assay: Growth inhibition of human HT-29 cells after 2 days by MTT assay; type: functional; conditions: HT-29, 48 h
Outline: (§2)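 HT-29 and DU-145 cells seeded at 5 × 10⁴ cells/mL; serial concentrations added in duplicate; 37 °C, 5% CO₂, two days. MTT dye (Cell Titer96) for up to 4 h at 37 °C, then solubilization/stop mix overnight at room temperature; OD at 570 nm. GI₅₀ = concentration giving 50% growth inhibition; mean ± SEM of three or more experiments; doxorubicin as internal standard.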

DU-145 [4] = assay: Growth inhibition of human DU145 cells after 2 days by MTT assay; type: functional; conditions: DU-145, 48 h; outline: as §2
[5] = molecular target: T1, Aurora kinase A (Homo sapiens) (UniProt O14965); assay: Inhibition of human Aurora A at 10 uM
T1 sequence (whole entry): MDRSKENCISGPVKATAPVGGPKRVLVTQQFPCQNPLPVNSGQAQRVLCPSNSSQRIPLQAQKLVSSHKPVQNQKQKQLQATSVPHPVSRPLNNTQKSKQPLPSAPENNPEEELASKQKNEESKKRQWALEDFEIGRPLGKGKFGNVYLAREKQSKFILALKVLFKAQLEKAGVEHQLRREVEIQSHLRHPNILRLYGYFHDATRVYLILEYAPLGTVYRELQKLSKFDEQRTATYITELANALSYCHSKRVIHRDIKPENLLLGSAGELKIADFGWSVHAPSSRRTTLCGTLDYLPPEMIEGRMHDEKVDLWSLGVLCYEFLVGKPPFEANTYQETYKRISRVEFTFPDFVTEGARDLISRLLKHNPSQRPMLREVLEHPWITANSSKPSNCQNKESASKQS

[6] = molecular target: Glycogen synthase kinase-3 beta (Homo sapiens) (UniProt P49841); assay: Inhibition of human GSK3-beta at 10 uM
Chain of Glycogen synthase kinase-3 beta (Homo sapiens) (P49841 whole entry, looked up): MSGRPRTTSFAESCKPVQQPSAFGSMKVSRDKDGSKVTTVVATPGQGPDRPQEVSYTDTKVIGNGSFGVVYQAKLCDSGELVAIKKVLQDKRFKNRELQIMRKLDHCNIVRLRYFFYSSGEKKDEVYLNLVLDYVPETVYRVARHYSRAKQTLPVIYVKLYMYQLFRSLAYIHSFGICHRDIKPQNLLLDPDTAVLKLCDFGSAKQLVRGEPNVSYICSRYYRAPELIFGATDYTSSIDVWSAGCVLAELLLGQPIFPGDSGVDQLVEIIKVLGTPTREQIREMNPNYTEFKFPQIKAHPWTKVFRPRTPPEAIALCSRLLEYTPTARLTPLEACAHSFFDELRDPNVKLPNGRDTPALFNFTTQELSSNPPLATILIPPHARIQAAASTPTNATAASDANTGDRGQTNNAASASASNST

[7] = molecular target: Epidermal growth factor receptor (Homo sapiens) (UniProt P00533); assay: Inhibition of human EGFR assessed as remaining enzyme activity at 10 uM; values are per cent of control
Chain of Epidermal growth factor receptor (Homo sapiens) (P00533 whole entry): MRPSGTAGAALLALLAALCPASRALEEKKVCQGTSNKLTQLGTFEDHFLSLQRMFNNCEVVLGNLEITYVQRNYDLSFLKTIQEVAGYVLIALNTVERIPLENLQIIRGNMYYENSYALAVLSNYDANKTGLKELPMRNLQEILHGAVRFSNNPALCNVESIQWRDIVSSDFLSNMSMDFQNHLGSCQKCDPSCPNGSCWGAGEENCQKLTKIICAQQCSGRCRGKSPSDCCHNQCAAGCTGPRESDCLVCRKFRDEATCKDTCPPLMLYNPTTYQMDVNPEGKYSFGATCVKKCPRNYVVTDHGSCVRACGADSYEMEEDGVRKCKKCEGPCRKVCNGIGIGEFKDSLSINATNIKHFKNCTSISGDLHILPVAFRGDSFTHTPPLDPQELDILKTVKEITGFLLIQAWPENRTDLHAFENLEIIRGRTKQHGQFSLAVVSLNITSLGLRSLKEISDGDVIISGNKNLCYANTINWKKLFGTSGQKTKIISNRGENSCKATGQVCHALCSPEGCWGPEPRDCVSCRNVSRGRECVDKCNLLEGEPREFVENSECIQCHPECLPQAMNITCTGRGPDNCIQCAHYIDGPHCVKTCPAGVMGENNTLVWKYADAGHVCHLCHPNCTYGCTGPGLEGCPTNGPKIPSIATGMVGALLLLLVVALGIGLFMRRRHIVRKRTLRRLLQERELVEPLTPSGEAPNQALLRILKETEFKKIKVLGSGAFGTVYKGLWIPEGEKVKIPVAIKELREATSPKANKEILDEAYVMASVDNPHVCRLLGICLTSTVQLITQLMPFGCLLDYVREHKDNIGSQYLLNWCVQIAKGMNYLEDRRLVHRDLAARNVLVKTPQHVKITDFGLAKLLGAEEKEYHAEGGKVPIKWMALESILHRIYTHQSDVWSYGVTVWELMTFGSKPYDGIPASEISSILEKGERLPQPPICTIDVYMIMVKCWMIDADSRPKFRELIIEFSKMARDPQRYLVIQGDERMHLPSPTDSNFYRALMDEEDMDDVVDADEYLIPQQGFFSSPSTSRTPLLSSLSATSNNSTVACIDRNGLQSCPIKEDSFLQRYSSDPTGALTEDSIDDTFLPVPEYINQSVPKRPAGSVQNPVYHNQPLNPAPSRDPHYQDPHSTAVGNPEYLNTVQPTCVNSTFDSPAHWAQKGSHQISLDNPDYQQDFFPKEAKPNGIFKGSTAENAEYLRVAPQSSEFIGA

[8] = molecular target: T1, Aurora kinase A (Homo sapiens); assay: Inhibition of human Aurora A assessed as remaining enzyme activity at 10 uM; values are per cent of control
[9] = molecular target: Glycogen synthase kinase-3 beta (Homo sapiens) (UniProt P49841); assay: Inhibition of human GSK3-beta assessed as remaining enzyme activity at 10 uM; values are per cent of control
[10] = molecular target: Platelet-derived growth factor receptor alpha (Homo sapiens) (UniProt P16234); assay: Inhibition of human PDGFRalpha assessed as remaining enzyme activity at 10 uM; values are per cent of control
Chain of Platelet-derived growth factor receptor alpha (Homo sapiens) (P16234 whole entry): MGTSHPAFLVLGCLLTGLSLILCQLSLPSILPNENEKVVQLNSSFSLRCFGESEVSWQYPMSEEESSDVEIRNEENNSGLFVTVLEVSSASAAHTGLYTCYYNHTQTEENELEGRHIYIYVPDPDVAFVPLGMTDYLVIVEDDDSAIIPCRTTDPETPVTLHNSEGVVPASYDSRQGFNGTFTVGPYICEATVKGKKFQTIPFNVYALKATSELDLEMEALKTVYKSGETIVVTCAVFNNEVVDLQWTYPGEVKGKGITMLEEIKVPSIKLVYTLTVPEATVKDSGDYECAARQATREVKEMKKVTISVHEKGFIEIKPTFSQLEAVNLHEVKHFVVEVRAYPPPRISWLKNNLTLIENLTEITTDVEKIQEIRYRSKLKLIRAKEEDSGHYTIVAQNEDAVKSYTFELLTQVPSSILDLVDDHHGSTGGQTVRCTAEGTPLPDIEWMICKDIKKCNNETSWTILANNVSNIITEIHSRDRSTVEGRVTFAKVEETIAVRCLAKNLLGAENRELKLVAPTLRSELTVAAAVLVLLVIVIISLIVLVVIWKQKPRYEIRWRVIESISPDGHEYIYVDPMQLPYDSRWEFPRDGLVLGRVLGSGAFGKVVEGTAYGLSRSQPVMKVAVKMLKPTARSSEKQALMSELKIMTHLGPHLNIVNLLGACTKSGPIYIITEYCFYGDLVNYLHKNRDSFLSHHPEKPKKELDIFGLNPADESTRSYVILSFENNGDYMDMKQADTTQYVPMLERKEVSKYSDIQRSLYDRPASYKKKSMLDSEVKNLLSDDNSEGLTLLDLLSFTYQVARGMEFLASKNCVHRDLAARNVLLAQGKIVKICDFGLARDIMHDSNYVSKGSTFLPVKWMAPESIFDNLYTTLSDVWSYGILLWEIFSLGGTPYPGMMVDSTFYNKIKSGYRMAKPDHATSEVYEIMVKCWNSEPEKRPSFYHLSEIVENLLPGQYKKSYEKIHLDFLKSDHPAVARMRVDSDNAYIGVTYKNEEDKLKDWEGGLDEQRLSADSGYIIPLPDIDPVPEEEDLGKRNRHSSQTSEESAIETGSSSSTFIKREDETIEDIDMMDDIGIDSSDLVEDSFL

Row | GI50 (HT-29 [3]) | GI50 (DU-145 [4]) | inhibition [5] | inhibition [6] | residual activity [7] | residual activity [8] | residual activity [9] | residual activity [10] | SMILES | inhibition at 100 µM (HT-29 [1]) | inhibition at 100 µM (DU-145 [2])
1 | 2.26 µM | 22.1 µM | 91% | 92% | 76% | 9% | 8% | 99% | CCCCCc1nc2c(-c3ccc(Cl)cc3)n[nH]c2c(=O)n1NC(=O)c1ccccc1 | 90.1% | 88.7%
2 | 0.44 µM | 1.07 µM | 82% | 89% | 85% | 18% | 11% | 95% | Cc1cccc(C(=O)Nn2c(CC3CCCCC3)nc3c(-c4ccc(Cl)cc4)n[nH]c3c2=O)c1 | 88.7% | 85.9%
3 | 6.39 µM | 15.1 µM | 74% | 89% | 113% | 26% | 11% | 77% | O=C(Cc1ccccc1)Nn1c(CC2CCCCC2)nc2c(-c3ccc(Cl)cc3)n[nH]c2c1=O | 85.5% | 79.8%
